Source: PubChem (The Scripps Research Institute Molecular Screening Center)
Only some compounds are listed: those with a hit (about 2% of all), similar ones and a draw of the others.
EBNA-1 inhibitor – blocks EBNA-1 binding to DNA | 300,000 tested, 0.34% active | EBNA-1 DNA binding, fluorescence polarization | AID 1950 | inhibition, % at 14.8 µM; in the data active means inhibition above about 28%
HCV NS3 hel inh – blocks Hepatitis C virus NS3 helicase unwinding. NS3 helicase DNA unwinding, Cy5 molecular beacon fluorescence. 290,000 tested, 0.56% active. inhibition, % at 10.9 µM;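 active means inhibition above the mean of all tested compounds plus 3 SD, set per campaign, cut at about 35% in these data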
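Measured by: Cy5 fluorescence, 0 and 60 min reads / Assay system: NS3 helicase fragment of HCV / Control set: low DMSO, high thioflavine S at 110 µM / Times: 1 h reaction at 25 °C, ATP-initiated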
FID counter – displaces DNA intercalator in HCV helicase counter-screen | DNA fluorescent intercalator displacement, fluorescence | inhibition, % at 7.9 µM | 290,000 tested, 0.17% active | AID 1845; in the data active means inhibition above about 37%;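 further: higher means more ethidium bromide displaced from hairpin DNA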
ZTA counter – ZTA (EBV) inhibition in EBNA-1 counter-screen. ZTA-DNA binding, fluorescence polarization. P03206. 320,000 tested, 0.15% active. AID 2234. inhibition, % at 11 µM; in the data active means inhibition above about 33%
Target sequence (P03206 whole entry, looked up): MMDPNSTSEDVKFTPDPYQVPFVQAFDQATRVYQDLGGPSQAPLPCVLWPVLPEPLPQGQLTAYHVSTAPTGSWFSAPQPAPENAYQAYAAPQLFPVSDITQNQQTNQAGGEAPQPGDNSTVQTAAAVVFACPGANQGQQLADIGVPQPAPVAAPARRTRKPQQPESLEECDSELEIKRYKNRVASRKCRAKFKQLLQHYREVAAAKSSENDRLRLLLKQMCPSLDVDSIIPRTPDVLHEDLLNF
GPR7 antag – blocks human GPR7 receptor signaling. AID 1861. 290,000 tested, 1.1% active. P48145. GPR7-expressing cells, fluorescence antagonist assay. inhibition, % at 4.4 µM; in the data active means inhibition above about 16%, passing the limit was not always enough;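 further: cells stimulated with the agonist NPW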
Target sequence (P48145 whole entry, looked up): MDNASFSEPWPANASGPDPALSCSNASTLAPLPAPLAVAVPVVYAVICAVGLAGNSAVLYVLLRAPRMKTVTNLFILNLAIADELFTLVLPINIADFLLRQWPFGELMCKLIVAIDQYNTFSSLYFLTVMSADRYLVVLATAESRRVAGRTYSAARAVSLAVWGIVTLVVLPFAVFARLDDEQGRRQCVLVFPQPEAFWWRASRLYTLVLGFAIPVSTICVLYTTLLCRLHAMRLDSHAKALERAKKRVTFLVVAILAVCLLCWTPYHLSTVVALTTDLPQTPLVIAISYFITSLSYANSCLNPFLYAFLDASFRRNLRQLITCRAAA
GPR7 antag cf – confirmation of human GPR7 antagonists; shares compounds with GPR7 antag; GPR7-expressing cells, calcium fluorescence antagonist mode; inhibition, % at 4.4 µM; 2,400 tested, 52% active; in the data active means inhibition above about 24%;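 further: stimulated with the GPR7 agonist NPW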
MCHR1 antagonist – MCHR1 (human) antagonism in GPR7 counter-screen; shares compounds with GPR7 antag; MCHR1-expressing cells, fluorescence antagonist assay; inhibition, % at 4.4 µM; 2,400 tested, 62% active; AID 2148; in the data active means inhibition above about 22%
Of the large screens only hits and unclear results are named; the others gave an inactive call (follow-up assays come after a bar, where shown).

CN(C)CCCN(C(=O)C1=COCCO1)c1nc2ccc(Br)cc2s1	GPR7 antag 36 | GPR7 antag cf 55 | MCHR1 antagonist 64
CC(=O)c1ccc(N2CCN(CC(=O)Nc3ccc4c(c3)OCCO4)CC2)cc1	none
COC(=O)c1cc(Br)ccc1NC(=O)CSCc1c(C)noc1C	none (no result: EBNA-1 inhibitor, HCV NS3 hel inh, FID counter, GPR7 antag)
COc1ccc(/C=N/Nc2ccc([N+](=O)[O-])cc2)cc1O	GPR7 antag 30 | GPR7 antag cf 37 | MCHR1 antagonist 41
Cc1nnc(N/N=C/c2c[nH]c3ccccc23)[nH]c1=O	GPR7 antag 29 | GPR7 antag cf inactive | MCHR1 antagonist inactive
CCN(CC(=O)Nc1cccc(C#N)c1)CC(=O)Nc1cccc(OC)c1	GPR7 antag 27 | GPR7 antag cf 30 | MCHR1 antagonist inactive
CCCOc1ccc(C(=O)NNC(=S)NC(=O)c2ccccc2)cc1	GPR7 antag 42 | GPR7 antag cf 60 | MCHR1 antagonist 62
COc1ccc(NC(=O)CSc2nc3c(c(=O)n2-c2ccccc2OC)SCC3)cc1	none
CC(Oc1ccc(Cl)cc1)C(=O)Nc1ccc(S(=O)(=O)Nc2nccs2)cc1 (stereo unspecified)	GPR7 antag 23.6 | GPR7 antag cf inactive | MCHR1 antagonist inactive
COC(=O)CSc1nnc(-c2ccc(S(=O)(=O)NCc3ccccc3Cl)cc2)o1	none
CC(C)CCNC(=O)C(c1ccco1)N(Cc1cccs1)C(=O)Cn1nnc2ccccc21 (stereo unspecified)	GPR7 antag 33 (no result: EBNA-1 inhibitor, ZTA counter) | GPR7 antag cf inactive | MCHR1 antagonist inactive
Cc1ccccc1N(CC(=O)NC1CCCCC1)C(=O)CCCC(=O)Nc1ccccn1	GPR7 antag 38 | GPR7 antag cf 33 | MCHR1 antagonist inactive
Cc1ccc(NS(=O)(=O)c2ccc(C(=O)NCC(c3ccco3)N(C)C)cc2)cc1 (stereo unspecified)	GPR7 antag 34 | GPR7 antag cf 52 | MCHR1 antagonist 43
CCCCN(C)CC(O)Cn1cc(/C=C/C(=O)c2ccc(OCC)cc2)c2ccccc21 (stereo unspecified)	GPR7 antag 32 | GPR7 antag cf 36 | MCHR1 antagonist 55
CCOc1ccc(S(=O)(=O)N2CCCC(C(=O)NCC3CCCO3)C2)cc1Cl (stereo unspecified)	none (no result: HCV NS3 hel inh, FID counter, GPR7 antag)
COc1ccc(NC(=O)c2c(Nc3ccccc3)sc(C(=O)c3ccc(F)cc3)c2N)cc1	none
COc1ccc(N=C2SC(CC(=O)Nc3ccc(F)cc3)C(=O)N2Cc2ccco2)cc1 (stereo unspecified)	none
CCCN1C(=O)/C(=C/c2ccc(C)s2)SC1=Nc1ccc(OC)cc1	none
COc1ccc(NC2CCCN(C(=O)c3ccc(C)c(N4CCNC4=O)c3)C2)cc1 (stereo unspecified)	none
CN(C)CCCN(C(=O)CCc1ccccc1)c1nc2ccc(Cl)cc2s1	GPR7 antag 23 | GPR7 antag cf 73 | MCHR1 antagonist 85
CCCCC(CCC(=O)O)(C(=O)OCC)c1csc(Nc2ccc(C)cc2)n1 (stereo unspecified)	none
Cc1cccc(NS(=O)(=O)c2ccc3c(c2)CCN3C(=O)CCC(=O)O)c1	none
CNS(=O)(=O)c1cccc(C(=O)OCC(=O)N2CC(C)OC(C)C2)c1 (stereo unspecified)	none
COc1ccccc1OCCNC(=O)c1ccc(C)c(S(=O)(=O)N2CCOCC2)c1	none (no result: HCV NS3 hel inh, FID counter, GPR7 antag)
CC[n+]1c(/C=C/N(C)c2ccccc2)oc2ccc(Cl)cc21	none
C=CCN1C(=O)c2ccc(C(=O)N(CC(C)C)c3c(N)n(CCCC)c(=O)[nH]c3=O)cc2C1=O	none (no result: HCV NS3 hel inh, FID counter, GPR7 antag)
O=C(Cc1cccc(NC(=O)C2CCN(C(=O)CCc3ccccc3)CC2)c1)Nc1cccc(C(=O)N2CCCC2)c1	none (no result: EBNA-1 inhibitor, HCV NS3 hel inh, FID counter, GPR7 antag)
O=C(CSc1nnnn1-c1cccc(C(=O)O)c1)NC(c1ccccc1)c1ccccc1	none
CSc1nc2ccccc2n1CC(=O)Nc1cc(C(F)(F)F)ccc1N1CCOCC1	GPR7 antag 36 | GPR7 antag cf 38 | MCHR1 antagonist 26
COc1ccc(OC)c(NS(=O)(=O)c2c(C(=O)N3CCCCCC3)c(C)n(C)c2C)c1	GPR7 antag 45 | GPR7 antag cf 28 | MCHR1 antagonist inactive
CN1/C(=C\C(=S)NC(=O)c2ccccc2Cl)C(C)(C)c2ccccc21	GPR7 antag 38 | GPR7 antag cf inactive | MCHR1 antagonist 43
O=C(Cc1nc2ccccc2s1)c1ccc(O)cc1O	GPR7 antag 25 | GPR7 antag cf inactive | MCHR1 antagonist inactive
COc1ccc(-n2c(=S)[nH]c3cc(C(=O)NCc4ccccc4OC)ccc3c2=O)c(OC)c1	GPR7 antag 26 | GPR7 antag cf 38 | MCHR1 antagonist 39
Cc1sc(NC(=O)C2CCCCC2C(=O)O)c(C(N)=O)c1-c1ccccc1 (stereo unspecified)	none
COc1ccc(-c2cc(C(=O)N(C)Cc3ccccc3)no2)cc1OC	GPR7 antag 31 | GPR7 antag cf inactive | MCHR1 antagonist inactive
Cc1ccc(NC(=O)CSc2ncnc3ccccc23)cc1S(=O)(=O)N1CCOCC1	none
CCOC1=C/C(=C/c2c(N)n3nc(-c4ccccc4)sc3nc2=O)C=CC1=O	none (no result: EBNA-1 inhibitor, ZTA counter)
Fc1ccccc1NC(=S)NCCc1cccc(Cl)c1	none (no result: EBNA-1 inhibitor, ZTA counter)
Cc1ccc(S(=O)(=O)N2CCN(C(=O)COC(=O)CCOc3ccc(C(C)(C)C)cc3)CC2)cc1	none (no result: HCV NS3 hel inh, FID counter, GPR7 antag)
CC(C)NS(=O)(=O)c1ccc(NC(=O)C(C)Oc2ccc(C(=O)c3ccccc3)cc2)cc1 (stereo unspecified)	GPR7 antag 90.9 | GPR7 antag cf 91.5 | MCHR1 antagonist 95.9
CCCCNC(=O)CN(Cc1ccco1)S(=O)(=O)c1ccc(C(C)=O)cc1	none (no result: EBNA-1 inhibitor, HCV NS3 hel inh, FID counter, GPR7 antag)
O=C(NC(NC(=S)Nc1ccccc1Cl)C(Cl)(Cl)Cl)c1cccc(Cl)c1 (stereo unspecified)	GPR7 antag 27.1 | GPR7 antag cf 49.1 | MCHR1 antagonist 61.4
COc1ccc2nc(C)cc(SCC(=O)N/N=C/c3ccc(O)cc3O)c2c1	none
Cc1cc(C)n(-c2nc(NCCN(C)C)c3c4c(sc3n2)CCCC4)n1	GPR7 antag 24 | GPR7 antag cf 27 | MCHR1 antagonist 30
Cc1ccc(-n2c(SCC(=O)N3CCCCC3)nc(O)c(Cc3ccccc3)c2=O)cc1	GPR7 antag 25 | GPR7 antag cf inactive | MCHR1 antagonist inactive
COc1cc(-c2cc(-c3ccc(O)cc3)nc(N)c2C#N)ccc1O	none
CC(C)C(NC(=O)Cc1ccccc1)C(=O)N1CCN(c2cccc(Cl)c2)CC1 (stereo unspecified)	none (no result: EBNA-1 inhibitor, HCV NS3 hel inh, FID counter, GPR7 antag)
CSc1ccc(NC(=O)NCCCN2CCC(Cc3ccccc3)CC2)cc1	GPR7 antag 29 | GPR7 antag cf 26 | MCHR1 antagonist 33
COc1ccc(N=C2S/C(=C\c3ccc(Cl)c([N+](=O)[O-])c3)C(=O)N2CCN(C)C)cc1	GPR7 antag 48 | GPR7 antag cf 65 | MCHR1 antagonist 59
COc1ccc(OC)c2sc(N(CCN(C)C)C(=O)/C=C/c3cccs3)nc12	FID counter 44, GPR7 antag 31 | GPR7 antag cf inactive | MCHR1 antagonist inactive
